Env fusion inh: inhibitors of HIV Env-mediated cell fusion; 360,000 tested, 1.1% active; inhibition, % at 12.3 µM; HeLa-JRFL Env/CEM21 cell fusion, luciferase;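 active = mean replicate inhibition score of at least 50 and every replicate individually at or above 50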;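 also: 0% = plate neutral controls and 100% = maraviroc near 300 nM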
Vif imaging: blocks HIV Vif function | 340,000 tested, 0.35% active | HEK293T cells, Vif self-association by quenched fluorescence, imaging, 24 h | inhibition, % at 7.49 µM; in the data active = inhibition above about 50%, passing the limit was not always enough
miR122 inh: miR-122 inhibition in Huh7 cells; Huh7 miR-122 Renilla luciferase sensor, 48 h; neutral wells = 0, positive control = 100; activation (reporter increase), % at 12.5 µM; 340,000 tested, 0.3% active; AID 602342;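 active = mean replicate activation score at least 90 and every replicate individually at or above 90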;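 also: higher luciferase means less miR-122 activity so hits act as miR-122 inhibitors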
FN deposition inh: fibronectin deposition inhibition; 350,000 tested, 0.086% active; AH1F fibroblasts, Alexa488-fibronectin deposition fluorescence, overnight; AID 743247; inhibition, % at 12.6 µM;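 active = mean inhibition across replicates of 30% or more, regardless of how many single replicates reach that level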;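 also: positive control wells lacked labelled fibronectin entirely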
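Material: AH1F fibroblast monolayer depositing Alexa488-labelled fibronectin into matrix / Amount: 10000 AH1F cells per well / Signal: fluorescence 485/525 nm / Medium: DMEM, 2% serum / Compound: single dose, pinned / Incubation: 1 h cell adhesion before compound, then overnight fibronectin incubation / Reagent: Alexa488-FN, 24 nM final / Read-out: inhibition of fibronectin deposition signal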
Ecoli rRNA inh: selective bacterial rRNA inhibition in E. coli | E. coli WT GFP vs humanized-ribosome RFP mutants, fluorescence, 24 h; active compounds read low; DMSO median 0, no signal -100 | GFP signal change (wild-type ribosome), % (concentration not given with the values) | 350,000 tested, 1.6% active;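 active = significant combined selectivity score with lowered wild-type GFP, culture density cut under 30%, mutant RFP and density less affected; inactive = any of these conditions unmet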
S100A4 MyoIIA: blocks human S100A4 binding to myosin IIA peptide | inhibition, % at 10.7 µM | P26447 | AID 652163 | S100A4/TAMRA-MyoIIA peptide fluorescence polarization | 360,000 tested, 0.14% active;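 active = mean inhibition of at least 70% across replicates, with every replicate also reaching that level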
Target sequence (P26447 whole entry, looked up): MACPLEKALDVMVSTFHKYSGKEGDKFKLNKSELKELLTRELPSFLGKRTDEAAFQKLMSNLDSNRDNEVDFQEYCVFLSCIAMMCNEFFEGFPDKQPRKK
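Material: S100A4 monomer protein | Medium: HEPES pH 7.2 with CaCl2, KCl, NaCl, DTT, Triton | Reagent: Labelled myosin peptide probe, 5 nM | Doses: One dose per compound | Times: 5 min incubation before reading | Benchmarks: Neutral control DMSO, positive control TFP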
Active calls of the source: *; ? = inconclusive; . = no result given; [ ] = another dose, or the depositor's remark. Most compounds without a hit are left out; they make up all but 2.6% or so of the library.

SMILES	Env fusion inh	Vif imaging	miR122 inh	FN deposition inh	Ecoli rRNA inh	S100A4 MyoIIA
Cc1ccc(N(C)S(=O)(=O)c2c[nH]c3ccc([N+](=O)[O-])cc23)cc1	3.3	-2.9	110.1*	-16.2	-44.3	3.5
COc1ccccc1OCCn1cc(/C=N/NC(=O)c2ccncc2)c2ccccc21	19.6	-1.6	-2.2	3.5	-27.9*	0.6
COc1ccc(NS(=O)(=O)c2ccc(N3CCOCC3)c(NC(=O)c3ccco3)c2)cc1	1.0	6.4	30.2	0.2	-17.8	-3.3
CN1[C@@H]2Cn3c(ccc(-c4ccccc4)c3=O)[C@H]1[C@@H](C(=O)N1CCC(Cc3ccccc3)CC1)[C@@H]2CO	.	.	-2.1[16.7 µM]	.	-1.4	-1.3
O=C(Nc1cccc(NC(=O)c2cc([N+](=O)[O-])ccc2Cl)n1)c1cc([N+](=O)[O-])ccc1Cl	.	58.3*	.	.	.	.
CCc1nnc(NC(=O)CSc2nc(-c3ccccc3)c(-c3ccccc3)o2)s1	-7.0	5.6	.	-10.3	4.7	-1.8
O=C(Nc1ccc(Br)c(C(F)(F)F)c1)c1ccccc1	-17.0	-4.4	.	.	-26.4	2.8
CCCC(=O)Nc1ccc(C(=O)NNC(=S)NC(=O)c2ccc(Br)o2)cc1	17.3	-11.8	.	7.5	-26.6*	-10.5
COc1cccc(NC(=O)N(C)C[C@@H]2Oc3cc(C#CC4(O)CCCC4)ccc3S(=O)(=O)N([C@@H](C)CO)C[C@H]2C)c1	.	.	9.3[16.7 µM]	15.8	1.3	6.7
O=C(Nc1ccccc1Cl)N1CCCN(c2nc(-c3ccccc3)ns2)CC1	39.0	-28.8	-13.7	-3.7	-31.9	-1.2
C[C@H]1CN([C@@H](C)CO)C(=O)c2cccc(NC(=O)c3ccncc3)c2O[C@@H]1CN(C)Cc1ccc(C(F)(F)F)cc1	-2.4[16.7 µM]	.	107.5*[16.7 µM]	9.0	-15.1	0.5
O=C(C[C@@H]1CC[C@H]2[C@@H](COC[C@H](O)CN2S(=O)(=O)c2ccc(Cl)cc2)O1)NCCN1CCCCC1	.	.	.	-2.9	4.3	-14.6
CNC(=O)C[C@H]1CC[C@H]2[C@H](COc3ccc(NC(=O)c4ccc(F)cc4)cc3C(=O)N2C)O1	-1.1[16.7 µM]	.	-6.0[16.7 µM]	.	1.2	-17.8
CCNC(=O)[C@@H]1[C@@H](CO)[C@@H]2Cn3c(ccc(-c4ccccc4)c3=O)[C@@H]2N1C(=O)C1CCC1	.	.	-2.5[16.7 µM]	-6.3	0.5	2.8
CN(C)C(=O)C[C@@H]1C[C@H]2c3cc(NC(=O)CC4CC4)ccc3O[C@H]2[C@@H](CO)O1	-9.2[16.7 µM]	.	0.2[16.7 µM]	.	0.3	3.9
CCCCC[C@@H](/C=C/C1C(=O)C=C[C@H]1C/C=C\CCCC(=O)OC)OC(C)=O (stereo partly specified)	-313.2	.	-6.1	3.8	-22.6*	-7.0
CC1(C)Cc2ccccc2-c2nnc(SCC(=O)N3CCN(c4ccccc4)CC3)n21	83.2*	-24.6	-4.4	0.0	.	.
CCS(=O)(=O)Nc1ccc2c(c1)C(=O)N(C)C[C@@H](OC)[C@H](C)CN(Cc1nccs1)[C@H](C)CO2	.	.	0.4[16.7 µM]	1.2	2.9	-3.3
Cc1cccc(C)c1NC(=O)COC(=O)c1cc(S(=O)(=O)Nc2ccc(Cl)cc2)ccc1O	.	-8.2	1.3	.	.	.
COc1cc(/C=C/C(=O)NCCc2ccc(S(N)(=O)=O)cc2)ccc1OCC#N	-5.0	2.2	.	0.3	-25.8*	-3.0
CC1=C(C(=O)OCc2ccc3c(c2)OCO3)C(c2ccccc2OCc2ccccc2)NC(=O)N1 (stereo unspecified)	60.9*	-10.1	.	4.3	.	.
O=C(NC1=NN(c2ccccc2)CC1)Nc1ccccc1F	-5.8	2.6	-2.6	0.7	-32.4*	-3.5
O=C(O)CSc1nc2sc3c(c2c(=O)n1-c1ccccc1)CCC3	-0.7	2.2	-8.5	-4.6	-6.1	-3.1
C/C(=N/OC(=O)C1CC1c1ccccc1)c1ccccc1 (stereo unspecified)	-0.9	1.7	.	.	-20.9*	-20.3
CC(C)NC(=O)N(C)C[C@H]1Oc2ccc(NC(=O)CCN3CCOCC3)cc2CC(=O)N([C@H](C)CO)C[C@@H]1C	.	.	-2.6[16.7 µM]	-17.2	1.6	-39.6
SMILES	Env fusion inh	Vif imaging	miR122 inh	FN deposition inh	Ecoli rRNA inh	S100A4 MyoIIA
Cc1cccc(NS(=O)(=O)c2csc(C(N)=O)c2)c1	5.4	3.8	110.6*	3.2	2.6	-4.2
O=C(O)c1cc(S(=O)(=O)N2CCCCCC2)ccc1Cl	-65.4	0.5	-10.0	.	.	.
C[C@H](CO)N1C[C@H](C)[C@H](CN(C)Cc2ccccc2)Oc2cc(-c3ccccc3)ccc2S1(=O)=O	79.4*[16.7 µM]	.	-3.7[16.7 µM]	8.5	-0.7	.
Cc1ccc(CCNC(=O)c2cc(-c3ccncc3)nc3ccc(S(=O)(=O)N4CCOCC4)cc23)cc1	3.2	7.8	-1.0	-8.9	-0.5	148.5*
CCCN(CCC)C(=O)c1ccc2c(c1)S(=O)(=O)c1ccccc1C2=O	12.1	-6.3	3.6	6.8	-27.6	0.2
COc1ccccc1N(CC(=O)N(CC(C)C)CC(C)C)S(=O)(=O)c1cccs1	15.1	3.1	23.1	32.1*	-37.0	0.7
O=C(Nc1ccccc1F)N[C@H]1CC[C@@H](CCNC(=O)C2CCCCC2)O[C@@H]1CO	-6.4[16.7 µM]	.	1.4[16.7 µM]	10.4	-3.6	16.8
COc1cc(OC)c2c(-c3cccc(-c4ccc(O)cc4)c3)cc(=O)oc2c1	-63.6	-3.5	98.6*	15.4	-23.7*	-0.6
COc1ccc2c3c(n(C)c2c1)[C@@H](CO)N(Cc1ccncc1)CC31CN(C(=O)Cc2ccncc2)C1	.	.	.	.	-1.6	-1.3
O/N=C1\CCCc2ccc3ccccc3c21	-1.8	4.2	.	-6.1	-38.5*	1.9
CCN(CC)c1nc2c(c(=O)[nH]c(=O)n2C)n1Cc1ccccc1	0.2	10.3	-0.8	-1.5	4.3	7.1
O=C(N[C@H]1CC[C@H](CCNS(=O)(=O)c2ccccc2)O[C@H]1CO)c1cnccn1	-15.7[16.7 µM]	.	.	.	5.1	-11.7
CN(C)c1ccc2c(c1)[C@@H]1C[C@@H](CC(=O)NCc3ccc(Oc4ccccc4)cc3)O[C@@H](CO)[C@@H]1O2	-212.5[16.7 µM]	.	95.6*[16.7 µM]	-53.0	-12.7	-16.6
O=C1CNC[C@H]2[C@@H](c3ccc(C#CC4CCCC4)cc3)[C@@H](CO)N12	.	.	.	-4.1	-1.4	88.1*
CC(C#N)Sc1nc2ccccc2c(=O)n1-c1ccccc1 (stereo unspecified)	.	?	5.2	.	-22.4*	-2.2
COc1ccc2c3c(n(C)c2c1)[C@H](CO)N(C(=O)NC(C)C)CC31CCN(C(C)=O)CC1	.	.	.	.	2.4	.
CS(=O)(=O)N1CCCCN2[C@H](C1)[C@H](c1ccc(C#Cc3ccccn3)cc1)[C@@H]2CO	.	.	2.9[16.7 µM]	2.2	5.7	-4.8
COc1ccc(OC)c(NC(=O)C2CCN(c3cc(-c4ccccc4)nc4ncnn34)CC2)c1	3.7	-18.5	0.7	.	.	.
Cc1ccc(CSc2ncnc3ccccc23)cc1	2.5	-5.2	0.6	.	-33.5*	-7.9
CC(NC(=O)CSc1nc2sc3c(c2c(=O)n1-c1ccccc1)CCCC3)c1ccccc1 (stereo unspecified)	103.1*	8.0	2.3	8.6	.	.
O=C(/C=C\Nc1ccc2c(c1)OCO2)c1ccc(Cl)s1	-208.0	14.3	-1.7	-5.8	8.7	-1.0
CC(C)C(c1nnnn1Cc1cccs1)N1CCN(C2CCCC2)CC1 (stereo unspecified)	19.4	21.7	-1.4	0.5	.	.

High-throughput results deposited in PubChem BioAssay by Broad Institute.
